# The list is not random: actives were taken first. Their share in the collection is about 1.6%.
# UBC13 polyUb: human UBC13 polyubiquitination inhibition | UBC13 polyubiquitin chain formation, TR-FRET | inhibition, % at 20 µM | 330,000 tested, 0.47% active | AID 485273; in the data active = inhibition above about 45%, passing the limit was not always enough
# Neddyl block: blocks human cullin neddylation. TR-FRET cullin neddylation, biochemical. calls only at 25 µM. 360,000 tested, 0.58% active. AID 651699; in the data active = inhibition above about 36%
# Apaf1 inhib: human Apaf-1 inhibition. inhibition, % at 20 µM. 330,000 tested, 0.71% active. O14727. AID 489030. reconstituted apoptosome caspase-3 activity, DEVD-Rh110 fluorescence; active = inhibition of at least 40% at 20 µM;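 note: plate controls were DMSO wells for no effect and DEVD-CHO caspase inhibitor wells for full effect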
#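 Medium: Hepes buffer, pH 7.5 / System: biochemical Apaf-1 apoptosome reconstitution / Measured by: Rh110 fluorescence, excitation 480 nm, emission 540 nm / Times: compound with Apaf-1, dATP, procaspase-3 30 min, then 50 min reaction, room temperature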
# RAD52 inh: blocks human RAD52 DNA annealing; 360,000 tested, 0.46% active; recombinant RAD52 DNA annealing, FRET fluorescence; AID 651710; P43351; inhibition, % at 18.7 µM;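 active = every replicate showing at least 50% inhibition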
# RAD54 inh: blocks human RAD54 Holliday junction branch migration; FAM/BHQ fluorescence; inhibition, % at 10.4 µM; 360,000 tested, 0.14% active;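 active = mean normalized replicate activity at least 40 and at least half of replicates scoring 40 or more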;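 note: 0% = median of neutral control wells and 100% = median of positive control wells; inhibitors cause a drop in the FAM fluorescence signal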
# DNA FID counter: displaces DNA intercalator in HCV helicase counter-screen | DNA fluorescent intercalator displacement, fluorescence | inhibition, % at 7.9 µM | 290,000 tested, 0.17% active; in the data active = inhibition above about 37%;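 note: 0% = vehicle and 100% = reference compound; higher means more ethidium bromide displaced from hairpin DNA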
# * marks the source's active call; other numbers are inactive results; i = inactive; nt = not tested or not shown; + = active, no number.
SMILES,UBC13 polyUb,Neddyl block,Apaf1 inhib,RAD52 inh,RAD54 inh,DNA FID counter
COc1ccc(CN(C)C[C@H]2OCCCC[C@@H](C)Oc3ccc(NC(=O)Nc4ccc(C(F)(F)F)cc4)cc3C(=O)N([C@@H](C)CO)C[C@@H]2C)cc1,nt,nt,nt,50*,-12,nt
Cc1cc(/C=C2\C(=N)N3N=C(c4ccco4)SC3=NC2=O)c(C)n1Cc1ccccc1,-4,+,6,-46,nt,-17
COC(=O)c1ccc([C@@H]2C=C(C(=O)N3CCN(Cc4ccc5c(c4)OCO5)CC3)O[C@H](OCc3ccc(CO)cc3)C2)cc1,nt,nt,nt,-45,-4,nt
O=C(C[C@H]1CC[C@H]2[C@@H](COC[C@@H](O)CN2S(=O)(=O)c2ccc(F)cc2)O1)NCC1CCCCC1,nt,nt,nt,21,-3,nt
CCO/C=C1/C(=O)N(Cc2ccccc2)C(=O)c2ccccc21,-19,i,62*,-6,nt,-1
Cn1c(NCc2ccccc2)nc2c1c(=O)n(Cc1ccc(Br)cc1)c(=O)n2C,38,i,13,nt,6,-5
O=C(Nc1cccc(Cl)c1)N1[C@@H]2CNC[C@H]1C2c1ccc(-c2ccccc2)cc1 (stereo not given in full),nt,nt,nt,53*,nt,nt
OC[C@@H]1CC[C@@H]2O[C@H](CCc3ccc(-c4ccccc4)cc3)[C@@H](n3cc(C4CC4)nn3)C[C@@H]2O1,nt,nt,nt,15,nt,nt
CC1(C)Cc2c(c(N3CCOCC3)nc3sc4c(NCCN)ncnc4c23)CO1,nt,i,nt,0,nt,nt
O=S(=O)(NC1c2cccc3cccc(c23)C1N1CCNCC1)c1ccc(Cl)cc1 (stereo not given),2,i,4,-9,nt,43*
CC(O)CNc1ccc(-c2n[nH]c(=O)c3ccccc23)cc1[N+](=O)[O-] (stereo not given),-102,i,3,-18,-7,-8
COC(=O)c1cccc(-c2ccc(C(c3c(C)[nH][nH]c3=O)c3c(C)[nH][nH]c3=O)o2)c1,-53,i,81*,-28,2,-9
C[C@@H]1CN([C@H](C)CO)C(=O)c2cc(C#CC(C)(C)O)cnc2O[C@@H]1CN(C)C(=O)C1CCOCC1,nt,nt,nt,11,-4,nt
CO[C@@H]1CN(C)C(=O)c2ccc(NS(=O)(=O)CC(F)(F)F)cc2OC[C@@H](C)NC[C@@H]1C,nt,nt,nt,-9,4,nt
Cc1cc2[nH]c3c4ccccc4nc(C)c3c2cc1C,nt,nt,nt,83*,91*,nt
CCCCCCCNC(=O)C1(CC2CC(c3ccccc3)=NO2)CCNCC1 (stereo not given),29,i,23,-14,2,nt
CN(C)S(=O)(=O)c1cccc(NC(=O)c2cc3c(=O)n4ccccc4nc3s2)c1,4,+,1,-17,nt,-3
COc1cccc(-c2nn(C)c3sc(C(=O)NCc4ccc5c(c4)OCO5)cc23)c1,27,i,0,-98,-1,-17
CCOC(=O)c1c(CN(C)C)n(-c2ccccc2)c2cc(Br)c(OC)cc12,6,i,6,15,28,7
C[C@@H]1CN([C@H](C)CO)C(=O)c2cc(NC(=O)CCC(F)(F)F)ccc2O[C@@H]1CN(C)Cc1ccc(C(=O)O)cc1,nt,nt,nt,-10,-2,nt
CC(=O)Nc1cccc(-c2cc(NC(C)=O)c3ncc(-c4cccc(C(C)=O)c4)n3c2)c1,nt,i,nt,-29,12,nt
COc1ccc2c3c(cccc13)N(C)N=C2C,-52,i,73*,nt,7,7
C[C@@H]1CN([C@H](C)CO)C(=O)c2cc(C#Cc3ccncc3)cnc2O[C@H]1CN(C)CC1CCCC1,nt,nt,nt,-26,-1,nt
O=S(=O)(c1ccc(-c2ccccc2)cc1)N1[C@@H]2CNC[C@H]1C2c1ccc(-c2cccnc2)cc1 (stereo not given in full),nt,nt,nt,66*,nt,nt
C#CCOCCOCCOCCNc1nc(N2CCN(C(=O)CCCCCCCCCCNC(=O)[C@H]([C@@H](C)CC)n3cc(CCCCCN)nn3)CC2)nc(N2CCN(C(=O)CCCCCCCCCCNC(=O)[C@@H]([C@H](C)O)n3cc(C)nn3)CC2)n1,118*,i,50*,nt,-8,nt
Cc1cccc(-c2cc3nc4c(c(N5CCCC(O)C5)n3n2)CCC4)c1 (stereo not given),10,+,14,nt,-9,-30
O=C(Cc1ccccn1)N1CC2(C1)[C@@H](c1ccccc1)[C@@H](CO)N2C(=O)c1cccnc1,nt,nt,nt,-220,nt,nt

# Assay outcomes from PubChem.
